Assay results from ChEMBL document CHEMBL3272325, “Structure-activity relationships of dimeric Catharanthus alkaloids. 1. Deacetylvinblastine amide (vindesine) sulfate” (J Med Chem, 1978).

Tests used:
[1] = Antitumor activity against mouse Ridgeway osteogenic sarcoma cells allografted in mouse at 0.5 to 0.7 mg/kg/day, ip; assay type: functional; settings: route intraperitoneal
Procedure, shortened: (§1)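 Sulfate salts given ip on days 1-9 against ROS and GLS in mice; tumor growth scored as percent inhibition versus controls (+++ = 75-100%, ++ = 50-75%, ± = under 25%).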

[2] = Antitumor activity against mouse Gardner lymphosarcoma cell allografted in mouse at 0.5 to 0.7 mg/kg/day, ip; assay type: functional; settings: route intraperitoneal; procedure, shortened: as §1
[3] = Acute toxicity in ip dosed mouse; assay type: organism-based; settings: in vivo
[4] = Antitumor activity against mouse Gardner lymphosarcoma cell allografted in mouse at 0.5 to 0.8 mg/kg/day, ip; assay type: functional; settings: route intraperitoneal; procedure, shortened: as §1
[5] = Antitumor activity against mouse Ridgeway osteogenic sarcoma cells allografted in mouse at 0.5 to 0.8 mg/kg/day, ip; assay type: functional; settings: route intraperitoneal; procedure, shortened: as §1
Blood = assay: Biodistribution in po dosed rat blood using [3H]-labeled drug relative to Iv dosing; assay type: ADME, organism-based; settings: in vivo
B16 [6] = assay: Antitumor activity against mouse B16 cells allografted in C57Bl/6 mouse assessed as increase in life span at 1.2 mg/kg/day, ip administered on day 1, 5 and 9 measured for 61 days relative to control; assay type: functional; settings: route intraperitoneal
B16 [7] = assay: Antitumor activity against mouse B16 cells allografted in C57Bl/6 mouse assessed as mean survival time at 1.2 mg/kg/day, ip administered on day 1, 5 and 9 (reference value: 24.6 days); assay type: functional; settings: route intraperitoneal
B16 [8] = assay: Antitumor activity against mouse B16 cells allografted in C57Bl/6 mouse assessed as mean survival time at 0.15 mg/kg/day, ip administered on day 1, 5 and 9 (reference value: 24.6 days); assay type: functional; settings: route intraperitoneal
P388 [9] = assay: Antitumor activity against mouse P388 cells allografted in mouse assessed as increase in life span at 0.27 mg/kg/day, ip administered from day 1 to day 9 relative to untreated control; assay type: functional; settings: route intraperitoneal
Procedure, shortened: (§2)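 P388 ascites implanted ip in mice, 10 animals per group. Sulfate salts given ip either daily on days 1-9 or as a single dose on day 1. Median life span was calculated using all deaths and survivors. Percent increase in life span was taken over untreated controls. The highest nontoxic dose was noted.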

B16 [10] = assay: Antitumor activity against mouse B16 cells allografted in C57Bl/6 mouse assessed as increase in life span at 0.15 mg/kg/day, ip administered on day 1, 5 and 9 measured for 61 days relative to control; assay type: functional; settings: route intraperitoneal
Procedure, shortened: (§3)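 C57BL/6 mice implanted ip with 0.5 mL of B16 melanoma brei. Alkaloid sulfate salts given ip on days 1, 5, 9 or on days 5, 9, 13. Percent increase in life span measured against controls; experiment ended at 61 days.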

B16 [11] = assay: Antitumor activity against mouse B16 cells allografted in C57Bl/6 mouse assessed as increase in life span at 0.3 mg/kg/day, ip administered on day 1, 5 and 9 measured for 61 days relative to control; assay type: functional; settings: route intraperitoneal; procedure, shortened: as §3
B16 [12] = assay: Antitumor activity against mouse B16 cells allografted in C57Bl/6 mouse assessed as increase in life span at 0.6 mg/kg/day, ip administered on day 5, 9 and 13 measured for 61 days relative to control; assay type: functional; settings: route intraperitoneal; procedure, shortened: as §3
[13] = Antitumor activity against mouse Ridgeway osteogenic sarcoma cells allografted in mouse at 0.3 to 0.4 mg/kg/day, ip; assay type: functional; settings: route intraperitoneal
Procedure, shortened: (§4)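 Ridgeway osteogenic sarcoma and Gardner lymphosarcoma in mice, with sulfate salts given ip daily on days 1-9. Tumor growth inhibition versus controls scored in bands: +++ = 75-100%, ++ = 50-75%, ± = under 25%.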

[14] = Antitumor activity against mouse P1534(J) cells allografted in mouse assessed as tumor growth inhibition at 0.1 mg/kg/day, ip administered from day 1 to day 9 relative to unreated control; assay type: functional; settings: P1534J, route intraperitoneal, read-out: TGI
Procedure, shortened: (§5)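 P1534(J) leukemia implanted subcutaneously in mice. Sulfate salts given ip daily on days 1-9. Read-out was percent inhibition of tumor growth relative to untreated controls. The highest nontoxic dose was recorded.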

[15] = Toxicity in ip dosed mouse allografted with mouse p388 cells administered from day 1 to day 9; assay type: organism-based; settings: in vivo, read-out: MNTD; procedure, shortened: as §2
B16 [16] = assay: Antitumor activity against mouse B16 cells allografted in C57Bl/6 mouse assessed as mean survival time at 0.6 mg/kg/day, ip administered on day 5, […] (reference value: 21.5 days); assay type: functional; settings: route intraperitoneal
P388 [17] = assay: Antitumor activity against mouse P388 cells allografted in mouse assessed as increase in life span at 0.18 mg/kg/day, ip administered from day 1 to day 9 relative to untreated control; assay type: functional; settings: route intraperitoneal; procedure, shortened: as §2
B16 [18] = assay: Antitumor activity against mouse B16 cells allografted in C57Bl/6 mouse assessed as mean survival time at 1.2 mg/kg/day, ip administered on day 5, […] (reference value: 21.5 days); assay type: functional; settings: route intraperitoneal
B16 [19] = assay: Antitumor activity against mouse B16 cells allografted in C57Bl/6 mouse assessed as increase in life span at 0.9 mg/kg/day, ip administered on day 1, 5 and 9 measured for 61 days relative to control; assay type: functional; settings: route intraperitoneal; procedure, shortened: as §3
[20] = Toxicity in ip dosed mouse allografted with mouse p388 cells after 1 day; assay type: organism-based; settings: in vivo, read-out: MNTD; procedure, shortened: as §2
[21] = Antitumor activity against mouse P1534(J) cells allografted in mouse assessed as tumor growth inhibition at 0.2 mg/kg/day, ip administered from day 1 to day 9 relative to unreated control; assay type: functional; settings: P1534J, route intraperitoneal, read-out: TGI; procedure, shortened: as §5
P388 [22] = assay: Antitumor activity against mouse P388 cells allografted in mouse assessed as increase in life span at 4 mg/kg/day, ip after 1 day; assay type: functional; settings: 24 h, route intraperitoneal; procedure, shortened: as §2
P388 [23] = assay: Antitumor activity against mouse P388 cells allografted in mouse assessed as increase in life span at 1.8 mg/kg/day, ip after 1 day; assay type: functional; settings: 24 h, route intraperitoneal; procedure, shortened: as §2
B16 [24] = assay: Antitumor activity against mouse B16 cells allografted in C57Bl/6 mouse assessed as increase in life span at 0.6 mg/kg/day, ip administered on day 1, 5 and 9 measured for 61 days relative to control; assay type: functional; settings: route intraperitoneal; procedure, shortened: as §3
P388 [25] = assay: Antitumor activity against mouse P388 cells allografted in mouse assessed as increase in life span at 0.6 mg/kg/day, ip administered from day 1 to day 9 relative to untreated control; assay type: functional; settings: route intraperitoneal; procedure, shortened: as §2
B16 [26] = assay: Antitumor activity against mouse B16 cells allografted in C57Bl/6 mouse assessed as increase in life span at 0.9 mg/kg/day, ip administered on day 5, 9 and 13 measured for 61 days relative to control; assay type: functional; settings: route intraperitoneal; procedure, shortened: as §3
B16 [27] = assay: Antitumor activity against mouse B16 cells allografted in C57Bl/6 mouse assessed as mean survival time at 0.9 mg/kg/day, ip administered on day 1, 5 and 9 (reference value: 24.6 days); assay type: functional; settings: route intraperitoneal
P388 [28] = assay: Antitumor activity against mouse P388 cells allografted in mouse assessed as increase in life span at 1.7 mg/kg/day, ip after 1 day; assay type: functional; settings: 24 h, route intraperitoneal; procedure, shortened: as §2
B16 [29] = assay: Antitumor activity against mouse B16 cells allografted in C57Bl/6 mouse assessed as mean survival time at 0.3 mg/kg/day, ip administered on day 5, […] (reference value: 21.5 days); assay type: functional; settings: route intraperitoneal
B16 [30] = assay: Antitumor activity against mouse B16 cells allografted in C57Bl/6 mouse assessed as mean survival time at 0.6 mg/kg/day, ip administered on day 1, 5 and 9 (reference value: 24.6 days); assay type: functional; settings: route intraperitoneal
P388 [31] = assay: Antitumor activity against mouse P388 cells allografted in mouse assessed as increase in life span at 0.4 mg/kg/day, ip administered from day 1 to day 9 relative to untreated control; assay type: functional; settings: route intraperitoneal; procedure, shortened: as §2
B16 [32] = assay: Antitumor activity against mouse B16 cells allografted in C57Bl/6 mouse assessed as increase in life span at 0.15 mg/kg/day, ip administered on day 5, 9 and 13 measured for 61 days relative to control; assay type: functional; settings: route intraperitoneal; procedure, shortened: as §3
B16 [33] = assay: Antitumor activity against mouse B16 cells allografted in C57Bl/6 mouse assessed as increase in life span at 1.2 mg/kg/day, ip administered on day 5, 9 and 13 measured for 61 days relative to control; assay type: functional; settings: route intraperitoneal
B16 [34] = assay: Antitumor activity against mouse B16 cells allografted in C57Bl/6 mouse assessed as mean survival time at 0.3 mg/kg/day, ip administered on day 1, 5 and 9 (reference value: 24.6 days); assay type: functional; settings: route intraperitoneal
B16 [35] = assay: Antitumor activity against mouse B16 cells allografted in C57Bl/6 mouse assessed as increase in life span at 0.3 mg/kg/day, ip administered on day 5, 9 and 13 measured for 61 days relative to control; assay type: functional; settings: route intraperitoneal; procedure, shortened: as §3
B16 [36] = assay: Antitumor activity against mouse B16 cells allografted in C57Bl/6 mouse assessed as mean survival time at 0.9 mg/kg/day, ip administered on day 5, 9 and 13 (reference value: 21.5 days); settings: route intraperitoneal
[37] = Antitumor activity against mouse Gardner lymphosarcoma cell allografted in mouse at 0.3 to 0.4 mg/kg/day, ip; assay type: functional; settings: route intraperitoneal; procedure, shortened: as §4
P388 [38] = assay: Antitumor activity against mouse P388 cells allografted in mouse assessed as increase in life span at 6 mg/kg/day, ip after 1 day; assay type: functional; settings: 24 h, route intraperitoneal; procedure, shortened: as §2
P388 [39] = assay: Antitumor activity against mouse P388 cells allografted in mouse assessed as increase in life span at 9 mg/kg/day, ip after 1 day; assay type: functional; settings: 24 h, route intraperitoneal; procedure, shortened: as §2
B16 [40] = assay: Antitumor activity against mouse B16 cells allografted in C57Bl/6 mouse assessed as mean survival time at 0.15 mg/kg/day, ip administered on day 5, […] (reference value: 21.5 days); assay type: functional; settings: route intraperitoneal
[41] = Toxicity in ip dosed mouse allografted with mouse P1534(J) cells administered from day 1 to day 9; assay type: organism-based; settings: in vivo, read-out: MNTD; procedure, shortened: as §5

CC[C@]1(O)C[C@H]2CN(CCc3c([nH]c4ccccc34)[C@@](C(=O)OC)(c3cc4c(cc3OC)N(C)[C@H]3[C@@](O)(C(N)=O)[C@H](O)[C@]5(CC)CCCN6CC[C@]43[C@@H]65)C2)C1.O=S(=O)(O)O
TGI [1]: 50% | TGI [2]: 50%

CC[C@]1(O)C[C@@H]2C[C@](C(=O)OC)(c3cc4c(cc3OC)N(C)[C@H]3[C@@](O)(C(N)=O)[C@H](O)[C@]5(CC)C=CCN6CC[C@]43[C@@H]65)c3[nH]c4ccccc4c3CC[N+]([O-])(C2)C1
LD50 [3]: > 10 mg/kg | TGI [4]: 25% | TGI [5]: 25%

CC[C@]1(O)C[C@@H]2CN(CCc3c([nH]c4ccccc34)[C@@](C(=O)OC)(c3cc4c(cc3OC)N(C)[C@H]3[C@@](O)(C(N)=O)[C@H](O)[C@]5(CC)C=CCN6CC[C@]43[C@@H]65)C2)C1 [VINDESINE]
Drug uptake (Blood): 1%

CC[C@]1(O)C[C@H]2CN(CCc3c([nH]c4ccccc34)[C@@](C(=O)OC)(c3cc4c(cc3OC)N(C)[C@H]3[C@@](O)(C(=O)OC)[C@H](O)[C@]5(CC)C=CCN6CC[C@]43[C@@H]65)C2)C1.O=S(=O)(O)O
ILS at 1.2 mg/kg/day (B16 [6]): 69% | MST (B16 [7]): 41.5 days | MST (B16 [8]): 42.1 days | ILS at 0.27 mg/kg/day (P388 [9]): 181% | ILS at 0.15 mg/kg/day (B16 [10]): 71% | ILS at 0.3 mg/kg/day (B16 [11]): 100% | ILS at 0.6 mg/kg/day (B16 [12]): 91% | LD50 [3]: 5.8 mg/kg | TGI [13]: 50% | inhibition in vivo at 0.1 mg/kg/day [14]: 41% | MTD [15]: 0.6 mg/kg/day | MST (B16 [16]): 41.1 days | ILS at 0.18 mg/kg/day (P388 [17]): 136% | MST (B16 [18]): 45.2 days | ILS at 0.9 mg/kg/day (B16 [19]): 84% | MTD at 24 h [20]: 9 mg/kg/day | inhibition in vivo at 0.2 mg/kg/day [21]: 96% | ILS at 4 mg/kg/day (P388 [22]): 218% | ILS at 1.8 mg/kg/day (P388 [23]): 159% | ILS at 0.6 mg/kg/day (B16 [24]): 109% | ILS at 0.6 mg/kg/day (P388 [25]): > 263% | ILS at 0.9 mg/kg/day (B16 [26]): 126% | MST (B16 [27]): 45.3 days | ILS at 1.7 mg/kg/day (P388 [28]): 154% | MST (B16 [29]): 41.1 days | MST (B16 [30]): 51.5 days | ILS at 0.4 mg/kg/day (P388 [31]): > 263% | ILS at 0.15 mg/kg/day (B16 [32]): 57% | ILS at 1.2 mg/kg/day (B16 [33]): 110% | MST (B16 [34]): 49.3 days | ILS at 0.3 mg/kg/day (B16 [35]): 91% | MST (B16 [36]): 48.7 days | TGI [37]: 50% | ILS at 6 mg/kg/day (P388 [38]): 200% | ILS at 9 mg/kg/day (P388 [39]): > 263% | MST (B16 [40]): 33.7 days | MTD [41]: 0.2 mg/kg/day
